The record followed here is ChEMBL document CHEMBL2177039, “Identification of a chemical probe for bromo and extra C-terminal bromodomain inhibition through optimization of a fragment-derived hit” (J Med Chem, 2012).

Data set [1] concerns the target Bromodomain-containing protein 4 (Homo sapiens, UniProt O60885). Description: Inhibition of BRD4 isoform 1 by AlphaScreen assay. Put shortly: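 His-tagged bromodomain protein preincubated 30 min at room temperature with compound in 50 mM HEPES, 100 mM NaCl, 0.1% BSA, pH 7.4, plus 0.05% CHAPS; biotinylated peptide added for a further 30 min; streptavidin donor and nickel chelate acceptor beads (25 µg/ml each) then added, 60 min in the dark.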
In general terms: Bead proximity is the source of the signal in Alpha formats.

A short description of data set [2]: Volume of distribution in rat at 1 mg/kg, iv. The conditions noted are these: in vivo. Type of data set: ADME, organism-based. Also noted: dose 1 mg/kg, route intravenous.
Data set [3] concerns the target Bromodomain testis-specific protein (Homo sapiens) (UniProt Q58F21). Description: Binding affinity to BRDT isoform 1 assessed as change in melting temperature at 10 uM by thermal shift assay.
Data set [4] can be described thus: Cmax in mouse at 2 mg/kg, sc. Type of data set: ADME, organism-based. Details: dose 2 mg/kg, route subcutaneous. The conditions noted are these: in vivo.
Data set [5] concerns the target Bromodomain-containing protein 2 (Homo sapiens) (UniProt P25440). Description: Binding affinity to BRD2 isoform 2 assessed as change in melting temperature at 10 uM by thermal shift assay.
Data set [6] is described as follows: Oral bioavailability […] in rat at 2 mg/kg. Type of data set: ADME, organism-based. As to conditions: in vivo.
A further data set deals with Liver microsomes. Kind of data set: Half life in rat liver microsomes. Type of data set: ADME, Microsome. On the technique in general: Liver microsomes are a subcellular fraction often used to study metabolism.
Data set [7] is described as follows: Half life in mouse at 2 mg/kg, sc. Also noted: dose 2 mg/kg, route subcutaneous. The conditions noted are these: in vivo. The format is ADME, organism-based.
In data set [8] the target is Bromodomain-containing protein 3 (Homo sapiens) (UniProt Q15059). Description: Binding affinity to BRD3 isoform 2 assessed as change in melting temperature at 10 uM by thermal shift assay.
Data set [9] is described as follows: Tmax in mouse at 2 mg/kg, sc. Type of data set: ADME, organism-based. The conditions noted are these: in vivo. Details: dose 2 mg/kg, route subcutaneous.
Data set [10] in a line: Drug concentration in rat gut at 1 mg/kg, iv measured 7 hrs post dose. Type of data set: ADME, organism-based. Details: dose 1 mg/kg, route intravenous. As to conditions: read-out: Drug uptake.
Data set [11] concerns the target Histone acetyltransferase KAT2B (Homo sapiens) (UniProt Q92831). Description: Binding affinity to PCAF assessed as change in melting temperature at 10 uM by thermal shift assay.
The nature of data set [12]: Protein binding in rat plasma. Type of data set: ADME, cell-free. As to conditions: read-out: PPB (converted).
For the next data set, the system named is PBMC. Description: Inhibition of LPS-induced IL6 production in human PBMC by ELISA. The format is functional, cell-based. The essentials: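 Mononuclear cells washed in Ca/Mg-free PBS, then RPMI + 5% FBS; plated at 2E5 cells/well. Compound added at 0.1% DMSO final and preincubated 30 min; stimulated with ultrapure LPS O111:B4 at 0.5 ng/ml final. Supernatants collected after 20 h; cytokines measured by multiplex ELISA.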
Background: In an ELISA, binding on a coated surface is turned into a signal by an enzyme label.

Data set [13] is described as follows: Half life in rat at 1 mg/kg, iv. Type of data set: ADME, organism-based. Also noted: dose 1 mg/kg, route intravenous. The conditions noted are these: in vivo.
Data set [14] concerns the target Bromodomain-containing protein 2 (Homo sapiens) (UniProt P25440). Kind of data set: Binding affinity to BRD2 isoform 1 assessed as change in melting temperature at 10 uM by thermal shift assay.
Data set [15] deals with Bromodomain-containing protein 3 (Homo sapiens) (UniProt Q15059). Kind of data set: Binding affinity to BRD3 isoform 1 assessed as change in melting temperature at 10 uM by thermal shift assay.
Data set [16] addresses T1, CREB-binding protein (Homo sapiens, UniProt Q92793). Description: Binding affinity to CREBBP by SPR method.
In data set [17] the target is Protein polybromo-1 (Homo sapiens) (UniProt Q86U86). Description: Binding affinity to pb1 isoform 5 assessed as change in melting temperature at 10 uM by thermal shift assay.
Data set [18] deals with Bromodomain adjacent to zinc finger domain protein 2B (Homo sapiens) (UniProt Q9UIF8). Description: Binding affinity to BAZ2B assessed as change in melting temperature at 10 uM by thermal shift assay.
Data set [19] is described as follows: Plasma clearance in rat at 1 mg/kg, iv. Type of data set: ADME, organism-based. Also noted: dose 1 mg/kg, route intravenous.
Data set [20] concerns the target T1, CREB-binding protein. Description: Binding affinity to CREBBP assessed as change in melting temperature at 10 uM by thermal shift assay.
Target sequence in this assay (Q92793 2-2442 limits assumed): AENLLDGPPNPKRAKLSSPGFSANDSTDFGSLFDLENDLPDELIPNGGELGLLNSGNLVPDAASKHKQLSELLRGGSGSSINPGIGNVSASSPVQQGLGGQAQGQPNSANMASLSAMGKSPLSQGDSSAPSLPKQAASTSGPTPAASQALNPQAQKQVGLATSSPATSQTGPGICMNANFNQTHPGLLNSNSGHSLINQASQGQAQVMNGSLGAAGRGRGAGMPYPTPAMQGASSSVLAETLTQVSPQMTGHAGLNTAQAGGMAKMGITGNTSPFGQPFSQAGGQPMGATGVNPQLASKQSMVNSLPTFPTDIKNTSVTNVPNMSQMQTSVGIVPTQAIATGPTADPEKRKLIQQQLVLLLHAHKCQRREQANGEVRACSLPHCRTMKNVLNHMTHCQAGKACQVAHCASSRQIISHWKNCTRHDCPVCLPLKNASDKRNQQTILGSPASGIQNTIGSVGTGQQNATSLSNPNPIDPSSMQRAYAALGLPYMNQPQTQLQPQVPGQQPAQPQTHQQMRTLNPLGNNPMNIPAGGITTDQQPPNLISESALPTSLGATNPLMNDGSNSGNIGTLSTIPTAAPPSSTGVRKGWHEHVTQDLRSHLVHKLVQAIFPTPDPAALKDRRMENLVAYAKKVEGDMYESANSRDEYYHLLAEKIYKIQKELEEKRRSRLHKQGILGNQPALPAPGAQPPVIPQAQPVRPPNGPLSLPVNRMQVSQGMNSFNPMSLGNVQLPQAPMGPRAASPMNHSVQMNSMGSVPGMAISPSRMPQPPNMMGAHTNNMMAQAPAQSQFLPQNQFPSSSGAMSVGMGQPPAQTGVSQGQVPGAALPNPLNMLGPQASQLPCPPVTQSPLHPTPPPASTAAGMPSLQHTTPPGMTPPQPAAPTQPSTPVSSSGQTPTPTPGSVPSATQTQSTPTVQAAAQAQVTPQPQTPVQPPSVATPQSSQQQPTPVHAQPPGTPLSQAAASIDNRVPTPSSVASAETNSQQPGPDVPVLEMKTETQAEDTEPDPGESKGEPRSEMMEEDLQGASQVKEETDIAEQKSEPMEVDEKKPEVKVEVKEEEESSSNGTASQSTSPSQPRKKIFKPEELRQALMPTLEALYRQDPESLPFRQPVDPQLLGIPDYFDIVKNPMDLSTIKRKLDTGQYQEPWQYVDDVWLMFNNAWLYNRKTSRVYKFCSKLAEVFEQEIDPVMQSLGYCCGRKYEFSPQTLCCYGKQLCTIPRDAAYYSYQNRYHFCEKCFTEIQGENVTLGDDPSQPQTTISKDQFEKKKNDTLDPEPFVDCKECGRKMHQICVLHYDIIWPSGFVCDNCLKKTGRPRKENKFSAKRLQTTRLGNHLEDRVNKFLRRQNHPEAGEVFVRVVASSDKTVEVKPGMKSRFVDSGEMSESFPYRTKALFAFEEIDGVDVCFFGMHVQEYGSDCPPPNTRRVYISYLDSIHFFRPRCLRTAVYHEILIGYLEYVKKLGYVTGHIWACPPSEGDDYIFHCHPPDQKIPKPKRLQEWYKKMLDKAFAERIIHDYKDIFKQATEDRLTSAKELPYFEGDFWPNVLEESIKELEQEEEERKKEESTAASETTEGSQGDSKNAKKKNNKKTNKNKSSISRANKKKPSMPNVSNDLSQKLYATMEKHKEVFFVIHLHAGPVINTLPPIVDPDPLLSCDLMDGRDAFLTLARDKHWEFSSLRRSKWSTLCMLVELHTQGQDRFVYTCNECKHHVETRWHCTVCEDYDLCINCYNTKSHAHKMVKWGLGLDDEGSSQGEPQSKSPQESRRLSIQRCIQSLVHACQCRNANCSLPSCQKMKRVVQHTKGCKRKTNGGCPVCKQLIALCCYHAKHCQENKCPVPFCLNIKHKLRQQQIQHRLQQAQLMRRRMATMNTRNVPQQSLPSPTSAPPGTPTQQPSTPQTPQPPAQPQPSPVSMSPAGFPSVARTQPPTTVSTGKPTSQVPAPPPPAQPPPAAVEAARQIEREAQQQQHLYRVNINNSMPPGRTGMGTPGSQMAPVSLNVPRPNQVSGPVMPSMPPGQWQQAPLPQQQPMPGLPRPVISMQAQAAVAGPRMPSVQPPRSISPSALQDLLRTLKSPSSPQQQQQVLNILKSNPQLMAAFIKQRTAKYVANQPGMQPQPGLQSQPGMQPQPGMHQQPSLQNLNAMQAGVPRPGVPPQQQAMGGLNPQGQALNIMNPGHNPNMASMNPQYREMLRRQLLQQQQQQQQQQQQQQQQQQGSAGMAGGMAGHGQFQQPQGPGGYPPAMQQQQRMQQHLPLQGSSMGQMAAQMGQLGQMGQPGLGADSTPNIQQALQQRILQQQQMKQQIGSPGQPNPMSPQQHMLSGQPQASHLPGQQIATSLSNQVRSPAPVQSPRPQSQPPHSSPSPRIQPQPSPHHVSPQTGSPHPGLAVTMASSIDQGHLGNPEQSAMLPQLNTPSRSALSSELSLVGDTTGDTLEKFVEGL

Chain of Bromodomain-containing protein 2 (Homo sapiens) (P25440 whole entry, looked up, canonical isoform): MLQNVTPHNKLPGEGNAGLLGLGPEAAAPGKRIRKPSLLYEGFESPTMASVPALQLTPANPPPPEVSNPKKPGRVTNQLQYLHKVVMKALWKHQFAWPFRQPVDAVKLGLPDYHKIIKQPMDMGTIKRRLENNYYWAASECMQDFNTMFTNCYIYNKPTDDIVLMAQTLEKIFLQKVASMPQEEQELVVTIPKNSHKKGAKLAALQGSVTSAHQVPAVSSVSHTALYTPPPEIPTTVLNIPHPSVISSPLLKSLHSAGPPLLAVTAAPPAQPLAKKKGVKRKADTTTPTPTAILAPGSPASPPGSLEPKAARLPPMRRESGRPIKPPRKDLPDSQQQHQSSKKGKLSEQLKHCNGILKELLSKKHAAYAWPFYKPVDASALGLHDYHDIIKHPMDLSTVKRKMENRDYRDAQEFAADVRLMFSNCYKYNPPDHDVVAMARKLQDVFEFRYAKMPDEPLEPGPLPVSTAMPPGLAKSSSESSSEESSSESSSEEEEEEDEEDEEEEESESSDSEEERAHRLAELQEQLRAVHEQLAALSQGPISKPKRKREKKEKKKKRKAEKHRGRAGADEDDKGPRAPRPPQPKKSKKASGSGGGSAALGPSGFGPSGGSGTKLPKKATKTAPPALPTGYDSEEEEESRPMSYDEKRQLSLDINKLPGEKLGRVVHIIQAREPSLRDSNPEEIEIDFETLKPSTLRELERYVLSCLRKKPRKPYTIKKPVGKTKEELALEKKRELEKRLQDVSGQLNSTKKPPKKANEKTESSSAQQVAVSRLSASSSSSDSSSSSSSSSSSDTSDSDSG
Chain of Bromodomain-containing protein 3 (Homo sapiens) (Q15059 2-726 limits assumed): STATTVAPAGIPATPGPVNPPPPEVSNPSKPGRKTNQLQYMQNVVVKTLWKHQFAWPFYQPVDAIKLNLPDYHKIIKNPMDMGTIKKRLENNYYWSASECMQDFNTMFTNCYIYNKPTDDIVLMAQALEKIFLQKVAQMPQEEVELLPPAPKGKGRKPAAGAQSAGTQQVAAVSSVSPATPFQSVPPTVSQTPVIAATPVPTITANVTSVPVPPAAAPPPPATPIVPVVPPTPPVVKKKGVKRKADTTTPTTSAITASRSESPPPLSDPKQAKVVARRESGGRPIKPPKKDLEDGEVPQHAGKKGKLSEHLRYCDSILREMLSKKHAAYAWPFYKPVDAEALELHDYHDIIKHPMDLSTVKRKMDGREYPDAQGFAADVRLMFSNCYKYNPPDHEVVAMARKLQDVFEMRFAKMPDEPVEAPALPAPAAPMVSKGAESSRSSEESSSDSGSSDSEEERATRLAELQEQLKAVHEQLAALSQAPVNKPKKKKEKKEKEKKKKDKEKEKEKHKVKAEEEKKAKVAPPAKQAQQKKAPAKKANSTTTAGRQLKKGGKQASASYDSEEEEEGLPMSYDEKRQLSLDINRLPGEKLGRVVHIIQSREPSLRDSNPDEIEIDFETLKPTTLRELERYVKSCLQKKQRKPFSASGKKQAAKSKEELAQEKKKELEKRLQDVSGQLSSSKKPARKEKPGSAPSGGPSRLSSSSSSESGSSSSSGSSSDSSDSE
Chain of Histone acetyltransferase KAT2B (Homo sapiens) (Q92831 whole entry, looked up): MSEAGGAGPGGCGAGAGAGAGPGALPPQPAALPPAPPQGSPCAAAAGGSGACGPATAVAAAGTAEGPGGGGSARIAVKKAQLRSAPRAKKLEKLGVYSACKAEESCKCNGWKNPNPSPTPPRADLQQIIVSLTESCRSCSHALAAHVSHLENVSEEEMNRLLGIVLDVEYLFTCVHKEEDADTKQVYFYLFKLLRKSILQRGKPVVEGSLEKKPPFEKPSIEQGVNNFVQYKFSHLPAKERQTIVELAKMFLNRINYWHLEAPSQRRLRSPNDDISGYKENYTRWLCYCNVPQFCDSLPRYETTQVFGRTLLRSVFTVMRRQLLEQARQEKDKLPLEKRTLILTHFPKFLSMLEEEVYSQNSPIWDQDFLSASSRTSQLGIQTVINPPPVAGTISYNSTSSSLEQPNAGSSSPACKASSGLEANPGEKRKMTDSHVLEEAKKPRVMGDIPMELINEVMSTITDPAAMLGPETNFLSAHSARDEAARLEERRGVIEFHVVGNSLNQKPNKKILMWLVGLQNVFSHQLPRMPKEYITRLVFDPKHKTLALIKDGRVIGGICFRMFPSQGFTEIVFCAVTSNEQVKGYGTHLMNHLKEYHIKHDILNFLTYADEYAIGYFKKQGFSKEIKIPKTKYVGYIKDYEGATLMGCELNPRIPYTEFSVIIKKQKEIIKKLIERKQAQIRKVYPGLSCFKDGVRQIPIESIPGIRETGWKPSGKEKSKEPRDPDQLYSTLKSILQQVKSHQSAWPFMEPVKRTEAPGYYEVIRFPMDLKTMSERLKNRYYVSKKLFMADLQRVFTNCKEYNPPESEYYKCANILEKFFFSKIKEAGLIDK

The compound `CN1Cc2cc(NS(=O)(=O)c3ccc(C#N)cc3)ccc2NC1=O` yielded an IC50 in [1] of 2300 nM. In other words, the single-digit micromolar range.
In [1], `CN1Cc2cc(NS(=O)(=O)c3ccccc3C(F)(F)F)ccc2NC1=O` registered an IC50 of 470 nM. Compared with the last compound, the IC50 is about 4.9-fold lower.
On to `CCNS(=O)(=O)c1ccc2c(c1)CN(C)C(=O)N2`, for which, in [1], the IC50 came out at 1900 nM.
Consider `Cc1ccc(S(=O)(=O)Nc2ccc3c(c2)CN(C)C(=O)N3)cc1`, for which inhibition in [1] was half-maximal at 390 nM (IC50).
In the case of `COc1ccccc1S(=O)(=O)Nc1ccc2c(c1)CN(C)C(=O)N2`, the Vd in data set [2] stood at 1 L/kg. The ΔTm in [3] is 2.08 °C; in data set [5] it was 5.32 °C; in data set [8], 5.45 °C; in [11], 0.81 °C; in data set [14], 4.61 °C; in data set [15], 5.24 °C. Moreover, the ΔTm in data set [17] was 0.83 °C; in data set [18] it was 0.3 °C; on CREB-binding protein [20], 1.7 °C. The peak concentration (Cmax) in [4] was 58 ng/mL. In data set [6], this compound showed a bioavailability of 32%. The t1/2 with Liver microsomes is reported as > 120 min. Further, the half-life in data set [7] was 120 min; in data set [13], 60 min. The Tmax in data set [9] was 1 h. For the same compound, in data set [10], the concentration at 7 h came out at 62 ng/mL. Also, the fraction unbound in data set [12] was 0.31. This compound came in with an EC50 with PBMC of 1890 nM. Moreover, the affinity on CREB-binding protein [16], expressed as Kd, was 49 µM. The clearance in data set [19] was 18 mL/min/kg.
As to `CN1Cc2cc(NS(=O)(=O)c3ccccc3)ccc2NC1=O`, the IC50 in [1] is 880 nM. This counts as sub-micromolar.
As for `COc1cccc(S(=O)(=O)Nc2ccc3c(c2)CN(C)C(=O)N3)c1`, in data set [1], the IC50 was determined as 730 nM.
`CN1Cc2cc(NS(=O)(=O)c3ccccc3F)ccc2NC1=O`: in [1], the IC50 was 360 nM.
`Cc1ccccc1S(=O)(=O)Nc1ccc2c(c1)CN(C)C(=O)N2` returned an IC50 in data set [1] of 220 nM.
In data set [1], `CN1Cc2cc(S(=O)(=O)N3CCCC3)ccc2NC1=O` had an IC50 of 4800 nM.
In data set [1], `COc1ccc(S(=O)(=O)Nc2ccc3c(c2)CN(C)C(=O)N3)cc1` had an IC50 of 880 nM.
With `CN1Cc2cc(NS(=O)(=O)c3ccc(F)cc3Cl)ccc2NC1=O`, the IC50 in [1] was 180 nM.

What is called IC50 is the concentration at which inhibition is half-maximal. Low readings indicate inhibition by little substance, high ones a need for much substance. For orientation: Vd means a proportionality between amount in the body and measured concentration, not a real space. High values mean extensive tissue distribution, low ones confinement near the circulation. By ΔTm is commonly meant the change in melting temperature against a reference sample. By Cmax is commonly meant the maximum level reached in the sampled fluid or tissue. By bioavailability is commonly meant the share of a dose that reaches the circulation, judged against a reference dose that is usually intravenous. A low value points to poor availability. What is called half-life is the time needed for the level to fall by half in the phase considered. The low end stands for rapid decline, the high end for slow decline. The term Tmax denotes the time from dosing to the highest level. In general, EC50 refers to the concentration that produces a half-maximal response. A lower EC50 goes with higher potency in that assay. For orientation: Kd means the free concentration of one partner at which half of the binding sites on the other are occupied at equilibrium, for simple one-to-one binding. Low readings indicate tighter binding, high ones weaker binding. In general, clearance refers to a measure of how efficiently the substance is removed, as volume per time.
